The text below walks through data of ChEMBL document CHEMBL1833814 (Bioorg Med Chem Lett, 2011).

The test deals with Fatty acid synthase (Homo sapiens, UniProt P49327). The test can be described thus: Inhibition of human FAS assessed as synthesis of long chain fatty acids from malonyl CoA after 60 mins by fluorescence assay. The procedure, abridged: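 FAS enzyme prepared from HeLa cells, in enzyme buffer (20 mM K phosphate, 1 mM EDTA, 1 mM DTT, 5% glycerol, pH 7.4). It was preincubated 60 min at 37 °C with compound (0.1% DMSO), 326 µM NADPH and 60 µM acetyl CoA in 100 mM K phosphate, 1 mM EDTA, 1 mM DTT, pH 7.0. The reaction was started with 200 µM malonyl CoA. NADPH consumption was read at 340 nm over 10 min, and the slope (Vmax) was taken.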
Fatty acid synthase, sequence (P49327 whole entry): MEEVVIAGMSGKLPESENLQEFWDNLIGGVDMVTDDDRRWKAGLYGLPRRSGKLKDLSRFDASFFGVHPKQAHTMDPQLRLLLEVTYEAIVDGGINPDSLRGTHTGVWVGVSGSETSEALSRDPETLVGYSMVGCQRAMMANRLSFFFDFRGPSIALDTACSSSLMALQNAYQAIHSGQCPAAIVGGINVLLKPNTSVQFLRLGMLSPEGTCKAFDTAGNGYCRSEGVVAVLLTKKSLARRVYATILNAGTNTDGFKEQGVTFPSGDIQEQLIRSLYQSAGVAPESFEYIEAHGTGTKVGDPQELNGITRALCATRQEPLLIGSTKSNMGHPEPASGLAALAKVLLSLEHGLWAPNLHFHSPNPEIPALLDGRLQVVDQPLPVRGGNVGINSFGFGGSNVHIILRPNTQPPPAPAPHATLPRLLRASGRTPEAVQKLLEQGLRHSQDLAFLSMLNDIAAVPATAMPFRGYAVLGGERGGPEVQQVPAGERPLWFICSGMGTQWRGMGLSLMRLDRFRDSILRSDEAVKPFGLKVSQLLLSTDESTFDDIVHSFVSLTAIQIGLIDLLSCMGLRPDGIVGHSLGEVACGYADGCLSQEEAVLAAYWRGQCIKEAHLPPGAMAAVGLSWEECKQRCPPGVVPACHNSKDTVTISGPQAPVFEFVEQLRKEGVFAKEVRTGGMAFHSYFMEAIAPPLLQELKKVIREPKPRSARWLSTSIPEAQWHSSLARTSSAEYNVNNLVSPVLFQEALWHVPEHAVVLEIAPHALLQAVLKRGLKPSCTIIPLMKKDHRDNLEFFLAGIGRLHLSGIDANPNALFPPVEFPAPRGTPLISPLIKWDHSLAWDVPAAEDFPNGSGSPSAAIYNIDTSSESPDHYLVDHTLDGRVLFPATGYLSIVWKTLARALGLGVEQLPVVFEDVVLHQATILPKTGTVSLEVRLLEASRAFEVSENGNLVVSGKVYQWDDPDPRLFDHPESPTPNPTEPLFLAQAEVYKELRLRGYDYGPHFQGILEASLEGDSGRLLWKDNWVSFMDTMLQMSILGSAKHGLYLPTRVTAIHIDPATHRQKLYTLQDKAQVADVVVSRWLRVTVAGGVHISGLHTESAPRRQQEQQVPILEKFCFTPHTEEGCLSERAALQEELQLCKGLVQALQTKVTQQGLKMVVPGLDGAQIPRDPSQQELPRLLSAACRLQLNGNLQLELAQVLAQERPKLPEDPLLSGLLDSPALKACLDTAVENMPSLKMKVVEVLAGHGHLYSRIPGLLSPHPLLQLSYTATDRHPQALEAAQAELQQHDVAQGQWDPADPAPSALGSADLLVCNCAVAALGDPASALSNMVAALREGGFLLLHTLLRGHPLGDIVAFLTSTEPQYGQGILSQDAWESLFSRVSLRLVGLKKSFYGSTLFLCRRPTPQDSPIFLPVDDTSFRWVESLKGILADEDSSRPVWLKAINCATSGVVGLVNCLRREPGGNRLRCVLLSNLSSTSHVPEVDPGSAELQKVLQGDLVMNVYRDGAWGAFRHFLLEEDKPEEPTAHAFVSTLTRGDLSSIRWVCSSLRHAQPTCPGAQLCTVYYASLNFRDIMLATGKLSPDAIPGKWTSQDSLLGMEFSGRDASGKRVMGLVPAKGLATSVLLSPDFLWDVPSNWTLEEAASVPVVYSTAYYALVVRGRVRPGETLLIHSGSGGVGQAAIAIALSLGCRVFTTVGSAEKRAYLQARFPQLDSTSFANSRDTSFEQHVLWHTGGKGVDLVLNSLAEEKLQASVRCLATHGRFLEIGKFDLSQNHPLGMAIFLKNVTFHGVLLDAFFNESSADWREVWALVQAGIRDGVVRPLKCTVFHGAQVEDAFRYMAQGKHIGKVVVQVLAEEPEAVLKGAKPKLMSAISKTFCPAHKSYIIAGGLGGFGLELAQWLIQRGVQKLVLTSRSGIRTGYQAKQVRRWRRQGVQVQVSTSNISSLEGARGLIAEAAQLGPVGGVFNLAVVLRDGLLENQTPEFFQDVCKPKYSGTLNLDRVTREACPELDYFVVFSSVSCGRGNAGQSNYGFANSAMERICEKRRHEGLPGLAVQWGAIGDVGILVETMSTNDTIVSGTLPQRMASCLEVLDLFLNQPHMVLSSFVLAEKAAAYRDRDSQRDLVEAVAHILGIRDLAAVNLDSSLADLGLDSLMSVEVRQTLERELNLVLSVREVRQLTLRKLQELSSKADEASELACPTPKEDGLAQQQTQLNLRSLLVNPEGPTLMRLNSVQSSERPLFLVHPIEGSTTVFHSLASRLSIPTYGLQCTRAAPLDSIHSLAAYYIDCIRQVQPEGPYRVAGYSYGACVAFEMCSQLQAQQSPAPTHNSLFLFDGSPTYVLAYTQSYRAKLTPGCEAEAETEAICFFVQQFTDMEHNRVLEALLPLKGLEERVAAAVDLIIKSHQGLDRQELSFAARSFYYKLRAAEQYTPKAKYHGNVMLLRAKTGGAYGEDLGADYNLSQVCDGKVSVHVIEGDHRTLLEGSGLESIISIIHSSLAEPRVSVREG

The IC50 is the concentration needed to halve the response being measured.

As for `CC(=O)N[C@H]1CC[C@@H](C(=O)N(C)c2ccc(-c3ccccc3)cc2)C1`, the half-maximal inhibitory concentration (IC50) was determined as 480 nM.
Then `CC(C)C(=O)N[C@H]1CC[C@@H](C(=O)N(C)c2ccc(-c3ccccc3)cc2)C1`, with 420 nM; and `CCNC(=O)N[C@H]1CC[C@@H](C(=O)N(C)c2ccc(-c3ccccc3)cc2)C1`, with 1500 nM.
On to `CCC(=O)N[C@H]1CC[C@@H](C(=O)N(C)c2ccc(-c3ccccc3)cc2)C1`, for which the IC50 worked out at 300 nM.
Then `CN(C)CCCCCC(=O)N[C@H]1CC[C@@H](C(=O)N(C)c2ccc(-c3ccccc3)cc2)C1`, with 2000 nM.
The value for `CC(=O)N[C@@H]1CC[C@H](C(=O)N(C)c2ccc(-c3ccccc3)cc2)C1` was > 10000 nM; that for `CCC(=O)N[C@H]1CC[C@@H](C(=O)N(C)c2ccc(-c3nc4ccccc4[nH]3)cc2)C1` was 190 nM.
Consider `CCC(=O)N[C@H]1CC[C@@H](C(=O)N(C)c2ccc(-c3nc4ccccc4n3C)cc2)C1`, for which the IC50 was determined as 310 nM.
Consider `CCC(=O)N[C@H]1CC[C@@H](C(=O)N(C)c2ccc(-c3cn4ccccc4n3)cc2)C1`, for which the 50% inhibitory concentration (IC50) is 290 nM.
The value for `CC(=O)N[C@H]1CC[C@@H](C(=O)N(C)c2ccc(-c3nc4ccccc4[nH]3)cc2)C1` was 1300 nM; that for `CC(C)C(=O)N[C@H]1CC[C@@H](C(=O)N(C)c2ccc(-c3nc4ccccc4[nH]3)cc2)C1` was 1500 nM.
Then `CCNC(=O)N[C@H]1CC[C@@H](C(=O)N(C)c2ccc(-c3nc4ccccc4[nH]3)cc2)C1`, with 400 nM.
